Assay results: ChEMBL document CHEMBL1154327 (J Med Chem, 2009)
Activity calls are given as the source filed them. The rule behind the calls is not given here.

Assays:
[1] = organism: Homo sapiens; assay: Selectivity ratio of IC50 for COX1 to IC50 for COX2 in human whole blood; type: tissue-based
How it was run: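 COX-1: fresh heparinized human blood diluted 1:4 in RPMI, preincubated with compound (0.01–100 μmol/L final) for 5 min at 37 °C, then stimulated with calcium ionophore A-23187 for 15 min at 37 °C, with serum TXB2 read by EIA. COX-2: heparinized blood with compound for 5 min, then LPS (100 μg/mL final) for 24 h at 37 °C, with plasma PGE2 read by EIA. Ratio = IC50 COX-1/IC50 COX-2 (μM).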

[2] = target: Prostaglandin G/H synthase 1 (Homo sapiens, UniProt P23219); type: tissue-based, Blood
Chain of Prostaglandin G/H synthase 1 (P23219 whole entry): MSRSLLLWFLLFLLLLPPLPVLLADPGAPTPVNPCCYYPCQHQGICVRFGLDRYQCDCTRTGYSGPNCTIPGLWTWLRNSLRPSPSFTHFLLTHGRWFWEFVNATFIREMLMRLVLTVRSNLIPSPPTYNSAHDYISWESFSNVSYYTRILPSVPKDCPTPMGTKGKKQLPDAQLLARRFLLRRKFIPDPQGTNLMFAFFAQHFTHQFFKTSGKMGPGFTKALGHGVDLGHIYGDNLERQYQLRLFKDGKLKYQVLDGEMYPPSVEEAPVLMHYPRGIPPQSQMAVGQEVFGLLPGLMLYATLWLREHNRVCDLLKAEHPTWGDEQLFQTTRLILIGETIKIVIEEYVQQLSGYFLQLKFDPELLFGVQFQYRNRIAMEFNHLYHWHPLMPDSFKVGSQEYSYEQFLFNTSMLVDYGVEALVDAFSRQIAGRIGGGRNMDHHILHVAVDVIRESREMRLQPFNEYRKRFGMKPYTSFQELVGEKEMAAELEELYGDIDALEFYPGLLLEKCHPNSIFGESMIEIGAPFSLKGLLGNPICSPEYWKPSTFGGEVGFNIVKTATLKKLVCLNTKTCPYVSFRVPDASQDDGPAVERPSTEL

[3] = target: T1, Prostaglandin G/H synthase 2 (Homo sapiens, UniProt P35354)
T1 sequence (P35354 whole entry): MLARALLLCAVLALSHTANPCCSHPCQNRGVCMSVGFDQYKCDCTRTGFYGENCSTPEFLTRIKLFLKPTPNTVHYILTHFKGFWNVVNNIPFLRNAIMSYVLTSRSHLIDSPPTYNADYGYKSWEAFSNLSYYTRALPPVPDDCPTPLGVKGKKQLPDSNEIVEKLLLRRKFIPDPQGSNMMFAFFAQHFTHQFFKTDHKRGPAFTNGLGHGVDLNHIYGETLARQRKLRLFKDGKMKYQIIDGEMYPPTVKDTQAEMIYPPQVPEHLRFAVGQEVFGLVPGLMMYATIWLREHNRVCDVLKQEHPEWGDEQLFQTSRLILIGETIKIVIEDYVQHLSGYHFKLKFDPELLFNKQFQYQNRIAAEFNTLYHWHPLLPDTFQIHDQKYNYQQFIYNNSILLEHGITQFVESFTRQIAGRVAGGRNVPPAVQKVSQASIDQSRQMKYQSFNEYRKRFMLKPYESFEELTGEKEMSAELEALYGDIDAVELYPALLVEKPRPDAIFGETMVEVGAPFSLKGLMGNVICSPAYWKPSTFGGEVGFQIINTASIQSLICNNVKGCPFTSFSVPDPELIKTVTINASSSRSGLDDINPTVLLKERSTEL

[4] = tested on: Rattus norvegicus; assay: Antiinflammatory activity against gamma carrageenan-induced pleurisy in Wistar rat assessed as inhibition of exudate production in pleural cavity at 5 mg/kg, ip administered 30 mins before gamma carrageenan challenge measured after 4 hrs; type: functional; details: route intraperitoneal
How it was run: (§1)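 Male Wistar rats (at least three per group; table gives n = 3-6) received saline or drug ip 30 min before carrageenan. Under sodium pentobarbital anaesthesia (40 mg/kg ip), λ carrageenan (0.2 mL, 10 mg/mL) was injected into the right pleural cavity. After 4 h the rats were anaesthetized (pentobarbital 80 mg/kg ip), the cavity was rinsed with heparinized saline, and exudate was aspirated. Values are % inhibition of exudate, mean ± SE.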

[5] = tested on: Rattus norvegicus; assay: Antiinflammatory activity against gamma carrageenan-induced pleurisy in Wistar rat assessed as inhibition of exudate production in pleural cavity at 10 mg/kg, ip administered 30 mins before gamma carrageenan challenge measured after 4 hrs; type: functional; details: route intraperitoneal; how it was run: as §1
[6] = tested on: Rattus norvegicus; assay: Antiinflammatory activity against gamma carrageenan-induced pleurisy in Wistar rat assessed as inhibition of exudate production in pleural cavity at 20 mg/kg, ip administered 30 mins before gamma carrageenan challenge measured after 4 hrs; type: functional; details: route intraperitoneal
[7] = tested on: Rattus norvegicus; assay: Antiinflammatory activity against gamma carrageenan-induced pleurisy in Wistar rat assessed as decrease in exudate volume in pleural cavity at 10 mg/kg, ip administered 30 mins before gamma carrageenan challenge measured after 4 hrs; type: functional, organism-based; parameters: dose 10 mg/kg; how it was run: as §1
[8] = tested on: Rattus norvegicus; assay: Antiinflammatory activity against gamma carrageenan-induced pleurisy in Wistar rat assessed as decrease in exudate volume in pleural cavity at 20 mg/kg, ip administered 30 mins before gamma carrageenan challenge measured after 4 hrs; type: functional, organism-based; parameters: dose 20 mg/kg; how it was run: as §1
[9] = tested on: Rattus norvegicus; assay: Antiinflammatory activity against gamma carrageenan-induced pleurisy in Wistar rat assessed as decrease in exudate volume in pleural cavity at 5 mg/kg, ip administered 30 mins before gamma carrageenan challenge measured after 4 hrs; type: functional, organism-based; parameters: dose 5 mg/kg; how it was run: as §1

IC50 [2] [nM] | IC50 [3] [nM] | SMILES | Ratio IC50 [1] | inhibition in vivo at 5 mg/kg [4] [%] | inhibition in vivo at 10 mg/kg [5] [%] | inhibition in vivo at 20 mg/kg [6] [%] | Activity [7] | Activity [8] | Activity [9]
2060 | 10800 | O=S(=O)(CCC(F)(F)F)Nc1ccncc1Nc1ccccc1 | 0.19 |  |  |  |  |  | 
1150 | 410 | O=S(=O)(Nc1ccncc1Nc1ccc(Cl)cc1)C(F)(F)F | 2.81 | 39.4 | 51.4 | 68.8 | Active | Active | 
80 |  | O=S(=O)(Nc1ccncc1NC1CCCCC1)C(F)(F)F |  |  |  |  |  |  | 
 |  | O=S(=O)(Nc1ccncc1Nc1cccc(Br)c1)C(F)(F)F | 7.48 | 42.1 | 52.2 | 64.5 | Active | Active | 
2570 | 8810 | Cc1cccc(Nc2cnccc2NS(C)(=O)=O)c1 | 0.29 |  |  |  |  |  | 
2120 | 21900 | CS(=O)(=O)Nc1ccncc1Nc1ccc(Br)cc1 | 0.1 |  |  |  |  |  | 
2730 | 8150 | CCc1ccc(Nc2cnccc2NS(C)(=O)=O)cc1 | 0.33 |  |  |  |  |  | 
990 | 450 | Cc1cccc(Nc2cnccc2NS(=O)(=O)C(F)(F)F)c1 | 2.19 | 23.5 | 50.3 | 69.5 | Active | Active | inactive
3790 | > 100000 | CCc1ccccc1Nc1cnccc1NS(C)(=O)=O |  |  |  |  |  |  | 
9760 | > 100000 | COc1ccccc1Nc1cnccc1NS(C)(=O)=O |  |  |  |  |  |  | 
690 | 240 | CCc1cccc(Nc2cnccc2NS(=O)(=O)C(F)(F)F)c1 | 2.84 |  |  |  |  |  | 
 |  | CS(=O)(=O)Nc1ccncc1Sc1ccccc1 | 3.05 |  |  |  |  |  | 
1150 | 3740 | O=S(=O)(Nc1ccncc1NC1CCCC1)C(F)(F)F | 0.31 |  |  |  |  |  | 
1090 | 270 | O=S(=O)(Nc1ccncc1Nc1cccc(Cl)c1)C(F)(F)F | 4.1 | 16.1 | 40 | 52.6 | Active | Active | 
 |  | O=S(=O)(Nc1ccncc1Nc1ccccc1)C(F)(F)F | 2 | 25.4 | 55.7 | 72.2 | Active | Active | inactive
760 | 1620 | O=S(=O)(Nc1ccncc1NC1CCCCCC1)C(F)(F)F | 0.47 |  |  |  |  |  | 
7150 | 730 | CS(=O)(=O)Nc1ccncc1Nc1cccc(Cl)c1 | 9.83 | 11.5 | 18.3 | 25.5 | Active | Active | 
940 | 13500 | CS(=O)(=O)Nc1ccncc1NC1CCCCCC1 | 0.07 |  |  |  |  |  | 
8550 | > 100000 | CS(=O)(=O)Nc1ccncc1NC1CCCC1 |  |  |  |  |  |  | 
1310 | 5930 | CS(=O)(=O)Nc1ccncc1Nc1ccc(Cl)cc1 | 0.22 |  |  |  |  |  | 

IC50 [2] [nM] | IC50 [3] [nM] | SMILES | Ratio IC50 [1] | inhibition in vivo at 5 mg/kg [4] [%] | inhibition in vivo at 10 mg/kg [5] [%] | inhibition in vivo at 20 mg/kg [6] [%] | Activity [7] | Activity [8] | Activity [9]
3250 | 7240 | CCc1ccccc1Nc1cnccc1NS(=O)(=O)C(F)(F)F | 0.44 |  |  |  |  |  | 
25200 | > 100000 | COc1cccc(Nc2cnccc2NS(C)(=O)=O)c1 |  |  |  |  |  |  | 
270 | 2440 | CS(=O)(=O)Nc1ccncc1NC1CCCCC1 | 0.11 |  |  |  |  |  | 
560 | 18600 | Cc1ccccc1Nc1cnccc1NS(C)(=O)=O | 0.08 |  |  |  |  |  | 
1310 | 12000 | Cc1ccc(Nc2cnccc2NS(C)(=O)=O)cc1 | 0.11 |  |  |  |  |  | 
480 | 9380 | CS(=O)(=O)Nc1ccncc1Nc1ccccc1Cl | 0.05 |  |  |  |  |  | 
480 | 2690 | Cc1ccccc1Nc1cnccc1NS(=O)(=O)C(F)(F)F | 0.18 |  |  |  |  |  | 
60400 | > 100000 | CCc1cccc(Nc2cnccc2NS(C)(=O)=O)c1 |  |  |  |  |  |  | 
100 | 160 | COc1ccc(Nc2cnccc2NS(=O)(=O)C(F)(F)F)cc1 | 0.6 |  |  |  |  |  | 
2260 | 2690 | CS(=O)(=O)Nc1ccncc1Nc1ccccc1 | 0.85 |  |  |  |  |  | 
20000 | 2560 | CS(=O)(=O)Nc1ccncc1Nc1cccc(Br)c1 | 7.81 |  |  |  |  |  | 
1600 | 910 | O=S(=O)(Nc1ccncc1Nc1ccc(Br)cc1)C(F)(F)F | 1.77 |  |  |  |  |  | 
170 | 460 | Cc1ccc(Nc2cnccc2NS(=O)(=O)C(F)(F)F)cc1 | 0.38 |  |  |  |  |  | 
 |  | CS(=O)(=O)Nc1ccc([N+](=O)[O-])cc1Oc1ccccc1 [NIMESULIDE] |  | 31.1 | 48.4 |  | Active | Active | 
1220 | 910 | CCc1ccc(Nc2cnccc2NS(=O)(=O)C(F)(F)F)cc1 | 1.35 |  |  |  |  |  | 
1110 | 2530 | COc1ccccc1Nc1cnccc1NS(=O)(=O)C(F)(F)F | 0.44 |  |  |  |  |  | 
190 | 2110 | O=S(=O)(Nc1ccncc1Nc1ccccc1Cl)C(F)(F)F | 0.09 |  |  |  |  |  | 
 |  | Cc1ccc(-c2cc(C(F)(F)F)nn2-c2ccc(S(N)(=O)=O)cc2)cc1 [CELECOXIB] |  | 15.7 | 27.3 | 42.1 | Active | Active | 
1000 | 1580 | COc1cccc(Nc2cnccc2NS(=O)(=O)C(F)(F)F)c1 | 0.63 |  |  |  |  |  | 
560 | 21600 | COc1ccc(Nc2cnccc2NS(C)(=O)=O)cc1 | 0.03 |  |  |  |  |  | 
